In ChEMBL document CHEMBL4368920, “Discovery of 2,4-diamino-5-cyanopyrimidine derivatives as protein kinase C theta inhibitors with mitigated time-dependent drug-drug interactions” (Bioorg Med Chem, 2019):
pIC50: −log10 of the molar value. ≈ marks a conversion by molar mass, not a printed value.

Columns and labels:
[1] = target: T1, Protein kinase C theta type (Homo sapiens, UniProt Q04759); assay: Inhibition of recombinant human full length PKCtheta using biotin-labelled STK substrate-1 as substrate after 60 mins by fluorescence assay
[2] = target: CYP3A4 (Homo sapiens, UniProt P08684); assay: Time-dependent inhibition of CYP3A4 in human liver microsomes assessed as residual activity at 5 uM using midazolam as substrate preincubated for 30 mins followed by substrate addition and measured after 20 mins in presence of NADPH by LC-MS/MS analysis relative to control; format: ADME; details: probe midazolam, read-out: Activity
How it was run: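 Human liver microsomes at 0.1 mg/mL in 100 mM potassium sodium phosphate (pH 7.4) with 1 mM NADPH and 0.1 mM EDTA, compound at 5 μM. Midazolam added either with no preincubation or after 30 min preincubation at 37 °C. Reaction run 20 min at 37 °C and stopped with acetonitrile. Residual activity is 30-min activity as a percentage of 0-min activity.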

[3] = Aqueous solubility of the compound at pH 6.8 at 130 uM after 20 hrs by HPLC analysis; format: physicochemical; details: aqueous solution
How it was run: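 DMSO stock diluted to 130 μM with pH 6.8 aqueous buffer. Incubated 20 h at 25 °C, precipitate removed by filtration, filtrate concentration measured by HPLC.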

[4] = target: T1, Protein kinase C theta type; assay: Inhibition of PKCtheta in human Jurkat cells assessed as reduction in IL2 production after 14 hrs by luciferase reporter gene assay; format: cell-based
How it was run: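 Jurkat cells transiently transfected with a pGL3-IL2 promoter firefly luciferase plasmid. Stimulated with anti-CD3 plus anti-CD28 antibodies in the presence of compound for 14 h, then luciferase substrate added. IC50 from duplicates in one experiment.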

[5] = AUC (0 to 24 hrs) in Sprague-Dawley rat at 1 mg/kg, iv by LC-MS/MS analysis; format: ADME, organism-based; design: time < 24 hr, dose 1 mg/kg, route intravenous; details: in vivo
How it was run: (§1)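 Female SD rats, 1 mg/kg given as a single i.v. or oral dose in DMF/propylene glycol/1N HCl/saline (25/25/0.2/49.8). Blood sampled at multiple times up to 24 h. Unchanged compound in plasma measured by LC-MS/MS. Parameters derived by noncompartmental analysis. F taken as the AUC ratio of oral to i.v. dosing. Each value is the mean of three animals.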

[6] = Elimination half life in Sprague-Dawley rat at 1 mg/kg, iv by LC-MS/MS analysis; format: ADME, organism-based; details: in vivo, read-out: beta t1/2 (converted); how it was run: as §1
[7] = Volume of distribution at steady state in Sprague-Dawley rat at 1 mg/kg, iv by LC-MS/MS analysis; format: ADME, organism-based; details: in vivo, read-out: Vdss; how it was run: as §1
[8] = Total clearance in Sprague-Dawley rat at 1 mg/kg, iv by LC-MS/MS analysis; format: ADME, organism-based; details: in vivo; how it was run: as §1
[9] = AUC (0 to 24 hrs) in Sprague-Dawley rat at 1 mg/kg, po by LC-MS/MS analysis; format: ADME, organism-based; design: time < 24 hr, dose 1 mg/kg, route oral; details: in vivo; how it was run: as §1
[10] = Cmax in Sprague-Dawley rat at 1 mg/kg, po by LC-MS/MS analysis; format: ADME, organism-based; design: dose 1 mg/kg, route oral; details: in vivo; how it was run: as §1
[11] = Tmax in Sprague-Dawley rat at 1 mg/kg, po by LC-MS/MS analysis; format: ADME, organism-based; details: in vivo; how it was run: as §1
[12] = Oral bioavailability in Sprague-Dawley rat at 1 mg/kg by LC-MS/MS analysis; format: ADME, organism-based; details: in vivo; how it was run: as §1
[13] = tested on: Rattus norvegicus; assay: Immunosuppressive activity in Lewis rat transplanted with ACI rat cardiac tissue assessed as reduction in graft rejection by measuring mean survival days at 1 mg/kg, po administered for 14 consecutive days co-treated with tacrolimus (reference value: 7 days); format: functional
How it was run: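 ACI donor hearts into Lewis recipients, abdominal vascularized heterotopic transplant under aseptic conditions; pentobarbital 40 mg/kg i.p. anaesthesia. Agent in propylene glycol, given orally with tacrolimus (0.02 mg/kg) for 14 consecutive days starting on operation day. Graft survival recorded per animal and median survival time reported (n = 9).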

Sequence of CYP3A4 (P08684 whole entry): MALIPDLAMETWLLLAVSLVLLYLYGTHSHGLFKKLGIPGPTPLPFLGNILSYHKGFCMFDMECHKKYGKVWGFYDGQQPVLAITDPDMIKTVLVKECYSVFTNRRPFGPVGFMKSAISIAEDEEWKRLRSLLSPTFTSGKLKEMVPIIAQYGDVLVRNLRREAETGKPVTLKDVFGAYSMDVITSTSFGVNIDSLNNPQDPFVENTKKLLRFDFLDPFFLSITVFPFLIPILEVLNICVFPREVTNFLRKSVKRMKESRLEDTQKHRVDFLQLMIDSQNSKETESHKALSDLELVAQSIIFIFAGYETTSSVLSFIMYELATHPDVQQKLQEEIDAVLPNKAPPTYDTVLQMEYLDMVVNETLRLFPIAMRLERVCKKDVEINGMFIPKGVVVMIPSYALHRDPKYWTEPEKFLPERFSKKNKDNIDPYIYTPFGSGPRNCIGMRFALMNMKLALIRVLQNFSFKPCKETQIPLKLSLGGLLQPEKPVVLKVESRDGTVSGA
T1 sequence (Q04759 whole entry): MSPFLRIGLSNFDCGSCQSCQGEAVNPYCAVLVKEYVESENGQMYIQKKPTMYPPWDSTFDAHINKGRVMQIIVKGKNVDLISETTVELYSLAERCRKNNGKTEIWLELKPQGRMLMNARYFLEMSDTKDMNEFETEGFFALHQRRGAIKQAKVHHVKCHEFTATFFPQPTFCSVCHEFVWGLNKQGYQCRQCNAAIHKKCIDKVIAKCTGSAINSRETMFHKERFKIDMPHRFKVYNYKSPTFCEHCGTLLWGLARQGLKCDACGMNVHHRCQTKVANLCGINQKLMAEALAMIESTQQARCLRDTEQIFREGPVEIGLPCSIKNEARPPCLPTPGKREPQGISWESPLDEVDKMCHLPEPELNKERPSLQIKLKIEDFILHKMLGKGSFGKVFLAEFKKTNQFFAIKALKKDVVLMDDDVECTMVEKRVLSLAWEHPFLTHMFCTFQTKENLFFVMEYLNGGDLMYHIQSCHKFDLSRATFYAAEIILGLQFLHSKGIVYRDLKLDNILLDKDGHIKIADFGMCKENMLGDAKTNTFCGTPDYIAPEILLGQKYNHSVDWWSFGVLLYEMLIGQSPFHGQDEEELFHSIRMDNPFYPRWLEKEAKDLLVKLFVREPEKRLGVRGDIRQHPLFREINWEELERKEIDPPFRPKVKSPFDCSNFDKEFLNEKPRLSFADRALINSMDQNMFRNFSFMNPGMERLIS

Compound | pIC50 [1] | activity at 20 min, 5 µM [2] | solubility at 20 h, 130 µM [3] | pIC50 [4] | further results
COc1nnccc1CNc1ncc(C#N)c(NCC23CC4CC(C2)C(NC[C@H]2CC[C@H](O)CC2)C(C4)C3)n1 (stereo not given in full) | < 7.00 |  | > 100 µM |  | 
N#Cc1cnc(NCc2ccccc2OC(F)(F)F)nc1NCC12CC3CC(C1)C(NC1CCCCC1)C(C3)C2 (stereo not given) | 8.72 | 43% |  |  | 
N#Cc1cnc(NCc2ccccc2OC(F)(F)F)nc1NCC12CC3CC(C1)C(NC1CCOCC1)C(C3)C2 (stereo not given) | > 9.00 | 41% |  |  | 
CS(=O)(=O)c1ncccc1CNc1ncc(C#N)c(NCC23CC4CC(C2)C(NC[C@H]2CC[C@H](O)CC2)C(C4)C3)n1 (stereo not given in full) |  |  | > 100 µM | 6.85 | 
COc1ncccc1CNc1ncc(C#N)c(NCC23CC4CC(C2)C(NC[C@H]2CC[C@H](O)CC2)C(C4)C3)n1 (stereo not given in full) | 8.72 | 94% | > 50 µM | 7.37 | 
C[S+]([O-])c1ncccc1CNc1ncc(C#N)c(NCC23CC4CC(C2)C(NC[C@H]2CC[C@H](O)CC2)C(C4)C3)n1 (stereo not given in full) | 7.49 |  | > 100 µM | 6.77 | 
CSc1ncccc1CNc1ncc(C#N)c(NCC23CC4CC(C2)C(NC[C@H]2CC[C@H](O)CC2)C(C4)C3)n1 (stereo not given in full) | 9.36 | 98% | > 50 µM | 8.00 | AUC(0-t) at 24 h [5]: 248 ng·h/mL; half-life [6]: 3.97 h; Vd [7]: 12.9 L/kg; clearance [8]: 66.7 mL/min/kg; AUC(0-t) at 24 h [9]: 145 ng·h/mL; Cmax [10]: 12.4 ng/mL; Tmax [11]: 3.33 h; bioavailability [12]: 58.3%; MSD [13]: 20 days
N#Cc1cnc(NCc2ccccc2Cl)nc1NCC12CC3CC(C1)C(NC[C@H]1CC[C@H](O)CC1)C(C3)C2 (stereo not given in full) | 8.85 | 77% | 1.1 µM (≈ 0.589 µg/mL) | 7.66 | 
CC(C)NC1C2CC3CC1CC(CNc1nc(NCc4ccccc4OC(F)(F)F)ncc1C#N)(C3)C2 (stereo not given) | > 9.00 | 29% |  |  | 

Continued by rising pIC50 [1], values first:

pIC50 [1] | activity at 20 min, 5 µM [2] | solubility at 20 h, 130 µM [3] | pIC50 [4] | Compound | further results
9.03 | 92% | 45 µM (≈ 24.6 µg/mL) | 7.80 | CSc1ccccc1CNc1ncc(C#N)c(NCC23CC4CC(C2)C(NC[C@H]2CC[C@H](O)CC2)C(C4)C3)n1 (stereo not given in full) | 
9.15 | 36% |  |  | N#Cc1cnc(NCc2ccccc2OC(F)(F)F)nc1NCC12CC3CC(C1)C(NCCO)C(C3)C2 (stereo not given) | 
9.18 | 43% |  |  | N#Cc1cnc(NCc2ccccc2OC(F)(F)F)nc1NCC12CC3CC(C1)C(N[C@H]1CC[C@@H](O)CC1)C(C3)C2 (stereo not given in full) | 
9.23 | 87% | > 100 µM | 7.74 | CC(C)Oc1ncccc1CNc1ncc(C#N)c(NCC23CC4CC(C2)C(NC[C@H]2CC[C@H](O)CC2)C(C4)C3)n1 (stereo not given in full) | 
9.24 | 63% |  | 7.77 | N#Cc1cnc(NCc2ccccc2C(F)(F)F)nc1NCC12CC3CC(C1)C(NC[C@H]1CC[C@H](O)CC1)C(C3)C2 (stereo not given in full) | 
9.34 | 80% | 16 µM (≈ 8.99 µg/mL) | > 8.52 | CCSc1ncccc1CNc1ncc(C#N)c(NCC23CC4CC(C2)C(NC[C@H]2CC[C@H](O)CC2)C(C4)C3)n1 (stereo not given in full) | 
9.38 | 70% | < 1 µM | 7.96 | N#Cc1cnc(NCc2ccccc2OC(F)(F)F)nc1NCC12CC3CC(C1)C(NC[C@H]1CC[C@H](O)CC1)C(C3)C2 (stereo not given in full) | 
9.42 | 64% |  |  | N#Cc1cnc(NCc2ccccc2OC(F)(F)F)nc1NCC12CC3CC(C1)C(N[C@H]1CC[C@H](O)CC1)C(C3)C2 (stereo not given in full) | 
9.64 | 66% | < 1 µM | 8.52 | CC(C)Sc1ncccc1CNc1ncc(C#N)c(NCC23CC4CC(C2)C(NC[C@H]2CC[C@H](O)CC2)C(C4)C3)n1 (stereo not given in full) | 
10.00 | 59% |  |  | N#Cc1cnc(NCc2ccccc2OC(F)(F)F)nc1NCC12CC3CC(C1)C(N[C@H]1CC[C@H](N)CC1)C(C3)C2 (stereo not given in full) | 
